Consider 36 molecules from ChEMBL document CHEMBL3813621, “Structure-Activity Relationship Studies of Isomeric 2,4-Diaminoquinazolines on β-Amyloid Aggregation Kinetics” (ACS Med Chem Lett, 2016).

Calls of active or inactive are those of the source. The rule behind the calls is not given here. Some results are limits rather than exact numbers.

The target in experiment [1] is T1, Amyloid-beta precursor protein (Homo sapiens, UniProt P05067). Briefly: Inhibition of self-induced amyloid beta 42 (unknown origin) aggregation measured for 24 hrs by thioflavin T-based fluorescence spectroscopic analysis.
The target in experiment [2] is T1, Amyloid-beta precursor protein. Kind of experiment: Inhibition of self-induced amyloid beta 40 (unknown origin) aggregation measured for 24 hrs by thioflavin T-based fluorescence spectroscopic analysis.
The target is the same in experiment [3]. Briefly: Inhibition of nucleation-dependent amyloid beta 40 (unknown origin) aggregation at 1 to 25 uM measured for 24 hrs by thioflavin T-based fluorescence spectroscopic analysis. The method in brief:
(§1)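 Aβ peptide at 5 μM incubated with test compound (1, 5 or 25 μM) in phosphate buffer pH 7.4 at 37 °C for 24 h; aggregation monitored by ThT fluorescence (excitation 440 nm, emission 490 nm). IC50 calculated from ThT signal; mean of triplicate readings from three independent experiments.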

For experiment [4] the target is unchanged. Kind of experiment: Inhibition of amyloid beta 42 (unknown origin) aggregation assessed as time at which fluorescence intensity reaches the midpoint between pre and post aggregation baseline growth phase at 25 uM measured for 24 hrs by thioflavin T-based fluorescence spectroscopic analysis. An outline of the steps: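 Aβ42 at 5 μM with compound at 25 μM in phosphate buffer pH 7.4, 37 °C, followed 24 h by ThT fluorescence (ex 440/em 490 nm). t50 taken as the time at which fluorescence reaches the midpoint between pre- and postaggregation baselines of the growth phase. Three independent experiments in triplicate.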

For experiment [5] the target is unchanged. Kind of experiment: Induction of self-induced amyloid beta 40 (unknown origin) aggregation measured for 24 hrs by thioflavin T-based fluorescence spectroscopic analysis. The method in brief:
as §1

The target is the same in experiment [6]. Kind of experiment: Induction of self-induced amyloid beta 42 (unknown origin) aggregation measured for 24 hrs by thioflavin T-based fluorescence spectroscopic analysis. An outline of the steps: as §1
Experiment [7] shares this target. Briefly: Potency index, ratio of curcumin IC50 for amyloid beta 40 (unknown origin) aggregation to compound IC50 for amyloid beta 40 (unknown origin) aggregation.
For experiment [8] the target is unchanged. Briefly: Inhibition of amyloid beta 42 (unknown origin) aggregation at 25 uM after 24 hrs by transmission electron microscopy. An outline of the steps: (§2)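 Aβ40 or Aβ42 at 25 μM, alone or with 25 μM compound, incubated 24 h at 37 °C in phosphate buffer pH 7.4; fibril and aggregate morphology then imaged by transmission electron microscopy.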
The target is the same in experiment [9]. Kind of experiment: Inhibition of amyloid beta 40 (unknown origin) aggregation at 25 uM after 24 hrs by transmission electron microscopy. An outline of the steps:
as §2

The target is the same in experiment [10]. Kind of experiment: Potency index, ratio of curcumin IC50 for amyloid beta 42 (unknown origin) aggregation to compound IC50 for amyloid beta 42 (unknown origin) aggregation.

T1 sequence (P05067 whole entry): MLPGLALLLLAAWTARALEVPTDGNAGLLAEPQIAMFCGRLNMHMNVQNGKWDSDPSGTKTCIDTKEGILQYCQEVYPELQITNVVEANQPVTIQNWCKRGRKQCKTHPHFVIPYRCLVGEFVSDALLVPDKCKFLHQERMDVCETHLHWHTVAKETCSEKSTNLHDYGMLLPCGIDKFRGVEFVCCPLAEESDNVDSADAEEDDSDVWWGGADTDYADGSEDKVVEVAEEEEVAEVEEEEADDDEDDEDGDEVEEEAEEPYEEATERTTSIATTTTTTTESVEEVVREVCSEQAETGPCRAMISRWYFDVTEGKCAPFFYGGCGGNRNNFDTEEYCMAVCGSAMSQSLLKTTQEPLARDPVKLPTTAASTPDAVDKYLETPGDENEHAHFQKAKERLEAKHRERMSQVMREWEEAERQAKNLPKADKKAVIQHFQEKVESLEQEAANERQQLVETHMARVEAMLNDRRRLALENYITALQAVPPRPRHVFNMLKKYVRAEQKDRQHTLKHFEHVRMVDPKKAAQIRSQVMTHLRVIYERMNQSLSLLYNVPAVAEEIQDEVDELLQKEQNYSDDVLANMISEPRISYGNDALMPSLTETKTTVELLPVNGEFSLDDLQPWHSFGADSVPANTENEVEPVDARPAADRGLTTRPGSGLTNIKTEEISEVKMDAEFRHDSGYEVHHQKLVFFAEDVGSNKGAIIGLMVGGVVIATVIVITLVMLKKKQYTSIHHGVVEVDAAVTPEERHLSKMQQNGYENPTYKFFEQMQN

In the case of `Nc1nc(NCc2cccc(C(F)(F)F)c2)c2ccccc2n1`, the IC50 (as a rule, the point on the concentration scale where inhibition reaches its midpoint) was determined as 21 µM in experiment [1] (read-out: IC50) and 3.5 µM in experiment [2].
For `Nc1nc(NCc2cccc(F)c2)nc2ccccc12`, in that order: 14.7 µM and 11.3 µM.
For `O=S(=O)(O)c1cc(S(=O)(=O)O)c2c(/N=N/c3ccccc3)c(O)ccc2c1` [ORANGE G SODIUM] the same measures were 8.7 µM and 3 µM.
In the case of `CCCNc1nc(N)nc2ccccc12`, the figures for the IC50 result in experiment [1] and in [2] were “Not Active” and 14.9 µM, respectively.
As to `Nc1nc(NCc2cccc(Br)c2)c2ccccc2n1`, the IC50 was 22.3 µM in experiment [1] (read-out: IC50) and 0.58 µM in experiment [2]. Moreover, in [3], the inhibition result was “Active”. Moreover, the TIME in experiment [4] came out at 2.6 h.
For `Cc1ccc(CNc2nc(N)nc3ccccc23)cc1`, the IC50 in [1] (read-out: IC50) is over 25 µM; in [2] it was 3.9 µM.
Turning to `Nc1nc(NCCc2ccccc2)nc2ccccc12`, the IC50 in [1] (read-out: IC50) was over 25 µM; in experiment [2], 14.9 µM.
For `Nc1nc(NCc2ccc(Cl)cc2)nc2ccccc12` the same measures were 8.1 µM and 0.93 µM.
Consider `COc1cccc(CNc2nc(N)nc3ccccc23)c1`, for which the IC50 entry in experiment [1] was “Not Active”; in experiment [2], 20.6 µM.
`COc1ccc(CNc2nc(N)c3ccccc3n2)cc1`: the values for the IC50 in [1] (read-out: IC50) and in experiment [2] were over 25 µM and 6.8 µM, respectively.
Turning to `Nc1nc(N)c2ccccc2n1`, the result in [5] and in experiment [6] was Active.
With `Cc1cccc(CNc2nc(N)c3ccccc3n2)c1`, the IC50 in experiment [1] (read-out: IC50) and in experiment [2] was over 25 µM each time.
For `Nc1nc(NCc2cccc(Br)c2)nc2ccccc12`, the inhibition entry in [1] and in experiment [2] was “Dose-dependent effect” throughout. Also, the results for the IC50 in experiment [1] (read-out: IC50) and in experiment [2] were 2.7 µM and 1.5 µM, respectively. Also, the TIME in experiment [4] turned out to be 6 h.
For `Nc1nc(NCc2cccc(Cl)c2)nc2ccccc12`, the IC50 in experiment [1] (read-out: IC50) was 13.4 µM; in experiment [2] it was 5.9 µM.
For `Nc1nc(NCc2ccc(C(F)(F)F)cc2)nc2ccccc12` the same measures were 5.3 µM and 2.3 µM.
Take `Nc1nc(NCc2ccc(Cl)cc2)c2ccccc2n1`: the IC50 in [1] (read-out: IC50) is over 25 µM; in experiment [2], 0.62 µM. Further, the Ratio IC50 in experiment [7] was 2.4.
For `CCCNc1nc(N)c2ccccc2n1`, the IC50 in experiment [1] (read-out: IC50) and in experiment [2] was over 25 µM throughout.
Turning to `Nc1nc(NCc2ccccc2)nc2ccccc12`, the results for the IC50 in [1] (read-out: IC50) and in experiment [2] were 8.4 µM and 2.2 µM, respectively.
For `Nc1nc(NCc2ccc(C(F)(F)F)cc2)c2ccccc2n1` the same measures were over 25 µM and 1.9 µM.
With `Nc1nc(NCc2ccc(Br)cc2)c2ccccc2n1`, the IC50 in experiment [1] (read-out: IC50) stood at 14.8 µM; in experiment [2], 0.08 µM. The inhibition entry in experiment [3], in [8] and in experiment [9] was “Active” each time. Further, in [7], the Ratio IC50 was found to be 18. Moreover, the TIME in experiment [4] was determined as 3.5 h.
Take `Cc1ccc(CNc2nc(N)c3ccccc3n2)cc1`: the results for the IC50 in experiment [1] (read-out: IC50) and in experiment [2] were 22.5 µM and 13.1 µM, respectively.
For `Nc1nc(NCc2cccc(Cl)c2)c2ccccc2n1`, in that order: over 25 µM and 1.9 µM.
With `COc1cccc(CNc2nc(N)c3ccccc3n2)c1`, the IC50 in [1] (read-out: IC50) and in [2] was over 25 µM in each case.
For `Nc1nc(NCc2ccc(Br)cc2)nc2ccccc12`, the inhibition result in experiment [1] and in [2] was “Dose-dependent effect” throughout. For the same molecule, the IC50 in experiment [1] (read-out: IC50) and in [2] was 1.7 µM each time. Also, the Ratio IC50 in experiment [10] was found to be 1.8. Also, the inhibition entry in [4], in experiment [8] and in experiment [9] was “Active” each time.
As to `Nc1nc(NCc2ccc(F)cc2)c2ccccc2n1`, the results for the IC50 in experiment [1] (read-out: IC50) and in experiment [2] were over 25 µM and 3.1 µM, respectively.
For `Nc1nc(NCC2CCCCC2)c2ccccc2n1`, the IC50 was over 25 µM in experiment [1] (read-out: IC50) and 13.6 µM in experiment [2].
For `Nc1nc(NCc2ccccc2)c2ccccc2n1`, in that order: over 25 µM and 4.8 µM.
For `COc1ccc(CNc2nc(N)nc3ccccc23)cc1` the same measures were over 25 µM and 1.1 µM.
For `Nc1nc(NCc2cccc(F)c2)c2ccccc2n1` the same measures were over 25 µM and 2.8 µM.
For the molecule `Nc1nc(NCCc2ccccc2)c2ccccc2n1`, the IC50 in [1] (read-out: IC50) was over 25 µM; in experiment [2], 7.8 µM.
For `Nc1nc(NCc2ccc(F)cc2)nc2ccccc12` the same measures were over 25 µM and over 25 µM.
For `CC(C)Nc1nc(N)c2ccccc2n1`, in that order: over 25 µM and over 25 µM.
Regarding `CC(C)Nc1nc(N)nc2ccccc12`, the IC50 result is “Not Active” in experiment [1] and 10.2 µM in [2].
`Nc1nc(NCc2cccc(C(F)(F)F)c2)nc2ccccc12`: the IC50 in experiment [1] (read-out: IC50) came to 13.8 µM; in experiment [2], 12.5 µM.
For `Nc1nc(NCC2CCCCC2)nc2ccccc12` the same measures were over 25 µM and over 25 µM.
For `Cc1cccc(CNc2nc(N)nc3ccccc23)c1`, in that order: over 25 µM and 3.6 µM.
